UCH37 inh: inhibitors of human UCH37 deubiquitinase, primary screen, biochemical, Ub-AMC cleavage, fluorescence; Ubiquitin carboxyl-terminal hydrolase isozyme L5 (Homo sapiens), Q9Y5K5; purified proteasome/UCH37; inhibition, % (concentration not given with the values); hit rate 0.33% among 330,000; AID 588478, 2011;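 active = mean inhibition over replicate wells above about 20%, limit read from the data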;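 also: 0% = compound-free wells with enzyme and 100% = wells lacking proteasome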
Target sequence (Q9Y5K5 whole entry, looked up): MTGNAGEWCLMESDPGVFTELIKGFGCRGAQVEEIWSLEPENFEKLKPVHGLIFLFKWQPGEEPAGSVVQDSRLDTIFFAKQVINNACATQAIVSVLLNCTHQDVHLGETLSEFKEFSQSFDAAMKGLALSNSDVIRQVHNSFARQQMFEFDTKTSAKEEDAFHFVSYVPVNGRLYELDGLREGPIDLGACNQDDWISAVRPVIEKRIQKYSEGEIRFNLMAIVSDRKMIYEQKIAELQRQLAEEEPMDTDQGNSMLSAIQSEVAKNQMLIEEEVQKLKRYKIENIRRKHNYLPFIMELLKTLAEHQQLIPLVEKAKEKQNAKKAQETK
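system = Proteasome-associated human UCH37 deubiquitinase | amount = 0.15 nM proteasome as dispensed | medium = pH 7.4 Tris-HCl (50 mM) with ovalbumin, ATP-MgCl2, DTT | incubation = 30 min preincubation with enzyme, 25 min cleavage at room temperature | detection = AMC fluorescence 355/460 nm | read-out basis = percent inhibition | controls = no-proteasome and no-compound wells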
bovine MsrA act: bovine MsrA enzyme activators, primary screen, biochemical, absorbance, HTS | Methionine sulfoxide reductase A (Bos taurus) | purified bovine MsrA, absorbance read-out | activation, % at 10.6 µM | hit rate 0.3% among 360,000; in the data active = activation above about 7.5%;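 also: 0% = vehicle and 100% = reference activator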
aDG glyco act: activators of alpha-DG glycosylation, primary screen, uHTS, Pro5-aDG cells, AlphaScreen. activation, % at 10 µM. alpha-DG glycosylation AlphaScreen (IIH6); 0% Pro5, 100% B10-LARGE cell signal. hit rate 0.22% among 360,000;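 active = activation of at least 8% versus controls, or a plate z-score of at least 8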;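 also: Pro5 are CHO cells carrying HIG-tagged alpha-DG that lacks glycosylation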
Glyco luc inh: increase of ERlucT glycosylation luciferase signal, primary screen, N-linked glycosylation inhibitor project, D54 ERlucT cells, luminescence, set 2. D54 ERlucT glycosylation luciferase reporter, 24 h; percent of 100 nM tunicamycin response. reporter increase, % at 12.5 µM. hit rate 0.23% among 360,000. AID 588692, 2011;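 active = mean luciferase reporter signal, scaled so untreated is 0 and the glycosylation-blocking control 100, at or above a set limit in every replicate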;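 also: luciferase carries N-glycosylation sites so blocking glycosylation raises the light; 0% = median of neutral control wells and 100% = median of 100 nM tunicamycin wells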
MsrA inh: bovine MsrA enzyme inhibitors, primary screen, biochemical, absorbance, HTS | purified bovine MsrA, absorbance read-out | inhibition, % at 15.5 µM | hit rate 0.75% among 360,000;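 also: 0% = vehicle wells with enzyme and 100% = reference inhibitor wells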
Vif inh: HIV Vif self-association inhibitors, primary screen, imaging, HEK293T, single point. HEK293T cells, Vif self-association by quenched fluorescence, 24 h. inhibition, % at 7.49 µM. hit rate 0.35% among 340,000. AID 602346, 2012; in the data active = inhibition above about 50%, passing the limit was not always enough
MsrA conf: bovine MsrA inhibitors, retest, confirmation, biochemical, absorbance, HTS. shares compounds with MsrA inh. purified bovine MsrA, absorbance read-out. inhibition, % at 15.5 µM. hit rate 41% among 2,300;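 also: coupled to thioredoxin reductase with NADPH and selenocystamine and DMSO as substrate; 0% = vehicle only and 100% = full effect of reference inhibitor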
* hit, by the source's call; . = not tested or not shown; ! = repeats disagree. Sampled rows, rich in hits. Any-hit rate of the full collection: about 1.9%. Rule as the data show it, unless noted: active = inhibition above about 4.5%; inactive = the rest.

SMILES	UCH37 inh	bovine MsrA act	aDG glyco act	Glyco luc inh	MsrA inh	Vif inh	MsrA conf
COc1ccc(-c2csc3nc(C)n(-n4cccc4)c(=O)c23)cc1	0.8	-2.4	0.1	4.2	8.6*	0.5	3.5
O=C(NN=Cc1cn(-c2ccccc2)nc1-c1ccc(F)cc1)c1ccc2c(c1)OCO2	3.2	.	.	.	.	.	.
CN(C)c1ccc(/C=N/NC(=O)c2ccc3c(c2)OCO3)cc1	.	-5.4	0.1	1.8	6.9*	-4.3	5.5*
COc1ccc(NS(=O)(=O)c2cccc(C(=O)NN=C(C)c3ccc(-n4ccnc4)cc3)c2)cc1	-11.3	.	.	.	.	.	.
COc1ccc(S(=O)(=O)N(C(=O)C(C)C)c2ccc3oc(=O)sc3c2)cc1	6.4	6.6	-0.2	1.9	2.0	-2.0	.
O=[N+]([O-])c1ccc(N2CCCC2)c([N+](=O)[O-])c1	.	-5.4	-0.4	-1.9	9.0*	-1.4	5.5*
COc1ccc(-c2cc(C)no2)cc1S(=O)(=O)Nc1cccc(C)c1	0.3	-0.1	1.1	5.3	0.1	-7.4	.
O=C(NN=Cc1c[nH]c2ccccc12)C1CC1c1ccccc1 (configuration not stated)	2.2	.	.	.	.	.	.
Cc1ccnc(N=Cc2nc(-c3ccccc3Br)oc2O)c1	0.8	-4.8	0.1	-1.5	6.5*	1.4	0.9
O=C(CNC(=O)C12CC3CC(CC(C3)C1)C2)NN=Cc1ccco1	2.2	.	.	.	.	.	.
COc1ccc(-n2c(C)cc(/C=C3\C(=N)N4N=C(CC(=O)N5CCOCC5)SC4=NC3=O)c2C)c(OC)c1	6.9	-3.7	-0.7	-4.5	2.3	-2.9	.
Cc1c(N=C/C=C2/N(C)c3ccccc3C2(C)C)c(=O)n(-c2ccccc2)n1C	9.8	-3.1	0.1	-0.6	5.7*!	-6.9	2.1
CCc1ccc(/C=C2\SC(N3CCCC3)=NC2=O)cc1	11.1	-4.8	0.4	-2.5	4.8*	7.0	3.3
COc1c(O)ccc(/C=N/NC(=O)c2ccc3c(c2)OCCO3)c1[N+](=O)[O-]	.	-6.2	0.0	1.1	7.2*	-6.8	4.4
C(=N\Nc1ccc2nncn2n1)/c1ccco1	.	-5.6	0.0	2.8	2.8	1.8	.
CC(C)C(=O)N1CCN(c2ccc([N+](=O)[O-])c(NC(C)c3ccccc3)c2)CC1 (configuration not stated)	7.4	-2.6	-0.2	-6.4	11.8*	-2.4	7.2*
COc1ccc2cc3[n+](cc2c1OC)CCc1cc2c(cc1-3)OCO2	7.5	-6.5	0.2	-0.3	6.6*!	5.3	5.4*
CCN(CC)c1ccc(/C=N/NC(=O)Nc2ccccc2)cc1	.	-3.2	-0.5	0.0	3.3	-3.2	.
Cc1cc(C(=O)c2ccc(Cl)cc2)c(NC(=O)CCl)s1	4.3	-5.1	2.8	-2.5	0.1	-0.8	.
CCC(C)c1ccc(NC(=O)CC(C)=NNC(=O)c2cnccn2)cc1 (configuration not stated)	8.0	.	.	.	.	.	.
Cc1cc(/N=C/C=C2\N(C)c3ccccc3C2(C)C)n(CCC#N)n1	.	-2.8	0.0	-0.1	5.4*	11.5	2.9
Nc1nc(-c2ccco2)nn1S(=O)(=O)c1ccccc1	-1.2	-3.4	0.1	2.9	0.0	-3.5	.
O=C(O)COc1ccccc1/C=N/Nc1ccc(S(=O)(=O)N2CCOCC2)cc1[N+](=O)[O-]	.	-5.4	0.6	0.7	4.9*	3.7	4.5
CC(=O)Nc1ccc(NC2=C/C(=N/S(=O)(=O)c3cccs3)c3ccccc3C2=O)cc1	.	0.9	-0.2	-16.7	47.0*	1.6	44.1*
Cc1nnc(SCC(=O)N/N=C/c2cc(Cl)c(O)c(Cl)c2)s1	.	-6.8	-0.1	1.0	5.1*	-4.5	4.7*
C=CCn1c(NC(=O)c2ccco2)nc2ccccc21	7.6	-3.9	-0.2	1.9	4.8*	-1.9	2.2
O=C(O)CCC(=NNC(=O)CNC(=O)/C=C/c1ccccc1)c1ccccc1	2.8	.	.	.	.	.	.
Cc1ccc(C=NNc2nc(N3CCCCC3)nc(N3CCCCC3)n2)o1	5.4	.	.	.	.	.	.

Compound activity: PubChem, several laboratories
